From ChEMBL document CHEMBL1156627, “Ring expanded nucleoside analogues inhibit RNA helicase and intracellular human immunodeficiency virus type 1 replication” (J Med Chem, 2008) come the findings set out here.

In data set [1] the test system is Human immunodeficiency virus 1. Put plainly: Antiviral activity against HIV1 transfected in human HeLa cells assessed as reduction of p55 viral protein synthesis at 25 uM. The format is functional, organism-based. A digest of the protocol:
(§1)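 HeLa cells transfected with 2µg pNL4-3 proviral clone; compound 25 µM added 3 hrs post-transfection. Lysates prepared 24 hrs later; viral proteins detected by Western blotting with anti-HIV-1 patient IgG (hyperimmune patient serum).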

Data set [2] deals with Human immunodeficiency virus 1. Put plainly: Inhibition of HIV1 replication in human MT4 cells assessed as reduction in reverse transcriptase at 25 uM after 8 days by Western blotting. It counts as functional, organism-based. A digest of the protocol:
(§2)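 MT4 cells (4 × 10^6, RPMI + 10% FBS) infected with 20,000 RT counts of NL4-3 (HeLa-transfection stock); compound added 4 hrs post-infection. Half the medium replaced every 2 days with drug-containing medium; supernatants collected every 2 days up to day 8 and assayed for RT activity (also p24 ELISA). Three independent experiments.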

Data set [3] deals with MT4. Put plainly: Cytotoxicity against human MT4 cells at 1 to 100 uM after 6 days by colorimetric assay relative to control. It counts as cell-based. To be noted: mt4, 144 h. A digest of the protocol:
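MT4 cells (4 × 10^6 in 2 ml, RPMI + 10% FBS) incubated with 1, 10 or 100 µM compound over 6 days; half the medium replaced every 2 days with fresh drug-containing medium. At each harvest 100 µl suspension incubated 2 hrs with WST-8, absorbance at 450 nm, compared with untreated cells.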

For data set [4], the system named is Mus musculus. Put plainly: Toxicity in BALB/c mouse assessed as tissue necrosis at 0.2 to 200 uM, ip administered […] relative to control. To be noted: in vivo, 840 h. It counts as organism-based. An outline of the steps:
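BALB/c mice, 8–10 weeks old, groups of 4, injected intraperitoneally twice weekly for 4 weeks with boluses calculated to give body distributions of 0.2, 2, 20 and 200 µM. Controls received saline or DMSO. Mice monitored 5 weeks in total, tail-vein blood weekly, then necropsy and multi-organ histology.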

The target in data set [5] is ATP-dependent RNA helicase DDX3X (Homo sapiens) (UniProt O00571). Put plainly: Inhibition of ATP dependent RNA unwinding activity of human RNA helicase DDX3. A digest of the protocol: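 Partially double-stranded RNA: 120-nt T3 transcript from KpnI-cut pBluescript hybridized (95 °C, 20 min) to complementary [α-32P]UTP-labelled T7 transcript from EcoRI-cut vector. Products resolved on 10% polyacrylamide gel, phosphorimaging.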

Data set [6] has as its system Human immunodeficiency virus 1. The experiment in a line: Inhibition of HIV1 replication in human MT4 cells assessed as p24 capsid protein level at 25 uM after 8 days by ELISA. The format is functional, organism-based. A digest of the protocol: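 NL4-3 virus stock made by HeLa transfection, titred by RT assay. 4 × 10^6 MT4 cells (RPMI, 10% FBS) infected with 20,000 RT counts; compound added 4 hrs post infection. Half the medium replaced every 2 days with fresh medium holding the same compound level. Supernatants taken every 2 days over 8 days for p24 ELISA. Three repeats.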

Data set [7] relates to Human immunodeficiency virus 1. The experiment in a line: Inhibition of macrophage tropic HIV1 AD8 replication in monocyte-derived macrophages assessed as reduction in reverse transcriptase at 25 uM after 5 days by Western blotting. The format is functional, organism-based. An outline of the steps: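 Monocyte-derived macrophages from elutriated blood monocytes cultured 5–7 days in RPMI-1640 with 10% pooled human AB serum and M-CSF, then infected with 10^5 RT counts of M-tropic HIV-1 AD8 and treated with compound. Supernatants collected every 3 days for RT activity and p24 ELISA; three repeats.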

Data set [8] deals with Human immunodeficiency virus 1. The experiment in a line: Inhibition of HIV1 replication in human MT4 cells assessed as reduction in reverse transcriptase production at 10 uM. It counts as functional, organism-based. An outline of the steps: as §2
For data set [9], the system named is Human immunodeficiency virus 1. Put plainly: Antiviral activity against HIV1 transfected in human HeLa cells assessed as reduction of p24 viral protein synthesis at 25 uM. It counts as functional, organism-based. An outline of the steps: as §1
In data set [10] the test system is Human immunodeficiency virus 1. The experiment in a line: Inhibition of macrophage tropic HIV1 AD8 replication in monocyte-derived macrophages p24 capsid protein level at 25 uM after 5 days by ELISA. It counts as functional, organism-based. An outline of the steps:
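Elutriated blood monocytes cultured 5–7 days in RPMI-1640 with 10% pooled human AB serum and M-CSF to give macrophages. Infected on day 5 with 100,000 RT counts of HIV-1 AD8 (stock from HeLa transfection) and treated with compound. Supernatants collected every 3 days for p24 ELISA. Three repeats.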

The structures appear in SMILES notation. The source made the active and inactive calls. No cut-off for these calls is given here.

Sequence of ATP-dependent RNA helicase DDX3X (Homo sapiens) (O00571 2-662 limits assumed): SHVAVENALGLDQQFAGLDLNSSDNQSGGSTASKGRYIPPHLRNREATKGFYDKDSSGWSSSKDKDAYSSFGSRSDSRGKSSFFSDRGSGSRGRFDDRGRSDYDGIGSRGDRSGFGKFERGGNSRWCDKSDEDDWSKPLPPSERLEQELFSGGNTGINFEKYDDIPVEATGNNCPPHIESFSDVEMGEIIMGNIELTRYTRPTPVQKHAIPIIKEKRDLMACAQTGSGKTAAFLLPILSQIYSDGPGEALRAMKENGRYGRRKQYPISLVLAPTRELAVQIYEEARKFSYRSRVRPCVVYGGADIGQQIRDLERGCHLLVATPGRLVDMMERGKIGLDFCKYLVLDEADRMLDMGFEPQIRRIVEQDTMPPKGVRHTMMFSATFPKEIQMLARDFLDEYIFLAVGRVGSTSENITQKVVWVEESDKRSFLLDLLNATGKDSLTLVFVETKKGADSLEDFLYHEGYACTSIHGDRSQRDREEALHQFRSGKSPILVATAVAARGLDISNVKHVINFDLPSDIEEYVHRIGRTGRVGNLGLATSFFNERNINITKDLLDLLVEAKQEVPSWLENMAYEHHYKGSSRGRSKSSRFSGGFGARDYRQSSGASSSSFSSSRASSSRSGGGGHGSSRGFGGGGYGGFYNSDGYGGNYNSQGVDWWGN

For `CCCCCCCCCCCCCCCCCCNc1nc(=O)c2c(ncn2[C@@H]2C[C@@H](O)[C@H](CO)O2)c(=O)[nH]1`, the result in [1], in data set [2], in [5], in [6], in data set [7] and in data set [8] was Active. Further, the outcome in data set [9] and in data set [10] was Active. Also, the Activity result in [3] and in [4] was “Non-toxic” throughout.
With `CCCCCCCCCCCCCCCCCCNc1nc(=O)c2ncn([C@@H]3O[C@H](CO)[C@@H](O)[C@H]3O)c2c(=O)[nH]1`, the result in data set [1], in data set [2], in data set [5], in data set [6], in data set [7] and in [8] was Active. For the same compound, the outcome in [9] and in [10] was Active. Moreover, the Activity entry in data set [3] and in [4] was “Non-toxic” throughout.
